Source: PubChem BioAssay (Johns Hopkins Ion Channel Center)
MrgX1 antag – antagonists of human MrgX1 receptor, primary screen, HEK293 cells, Fluo-4 calcium flux; BAM8-22 antagonism; hits give low values; 310,000 tested, 1.3% active; Mas-related G-protein coupled receptor member X1 (Homo sapiens), Q96LB2; B-score at 10 µM;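 active = calcium-response B-score plate-corrected more than 3 library SD below zero, starting fluorescence within 5 deviations, no agonist response on first addition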;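 also: peak minus trough fluorescence over baseline after final BAM8-22 challenge near maximal dose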
Target sequence (Q96LB2 whole entry, looked up): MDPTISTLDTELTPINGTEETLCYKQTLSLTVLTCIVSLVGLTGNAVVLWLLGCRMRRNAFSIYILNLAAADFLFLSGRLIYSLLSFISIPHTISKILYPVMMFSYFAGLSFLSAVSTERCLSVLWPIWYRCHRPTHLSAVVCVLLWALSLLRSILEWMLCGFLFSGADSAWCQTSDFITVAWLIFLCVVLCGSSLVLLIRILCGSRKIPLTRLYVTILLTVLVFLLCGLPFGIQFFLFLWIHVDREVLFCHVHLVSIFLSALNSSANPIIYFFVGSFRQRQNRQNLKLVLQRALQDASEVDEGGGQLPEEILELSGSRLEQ
MrgX1 PAM – positive allosteric modulators of MrgX1, primary screen, HEK293 cells, Fluo-4 calcium flux; FDSS; hits give high values; B-score at 10 µM; 310,000 tested, 0.63% active;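 active = plate-corrected calcium response at least 3 library SD above typical, normal starting fluorescence, not activating the receptor alone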;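 also: compound read alongside a low EC10 to EC30 dose of BAM8-22 agonist; peak minus trough fluorescence over baseline measured at the second addition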
RGS4 inh – RGS4 inhibitors, primary screen, cell-based, HEK293 M3R inducible RGS4, calcium flux; Fluo-4 calcium flux; hits give high values; triggered by carbachol at its EC20; B-score at 10 µM; 310,000 tested, 0.45% active; AID 463165, 2010;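 active = B-score, a plate-corrected calcium signal, over three deviations above library mean, with baseline fluorescence within five deviations of library mean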;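 also: RGS4 expression induced by doxycycline in cells with stable M3 receptor; B-score is computed from the integrated fluorescence ratio over baseline after carbachol; higher B-score means a larger calcium signal and so more RGS4 inhibition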
Target sequence (P49798 whole entry, looked up): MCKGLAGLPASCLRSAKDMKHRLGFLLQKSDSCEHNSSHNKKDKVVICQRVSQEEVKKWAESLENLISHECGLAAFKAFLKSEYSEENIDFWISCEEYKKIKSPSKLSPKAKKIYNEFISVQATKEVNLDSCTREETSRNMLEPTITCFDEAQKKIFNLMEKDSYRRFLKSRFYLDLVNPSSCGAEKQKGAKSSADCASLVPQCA
RGS4 act – RGS4 potentiators or activators, primary screen, cell-based, HEK293 M3R inducible RGS4, calcium flux | carbachol calcium flux Fluo4; hits give low values | B-score at 10 µM | 310,000 tested, 0.92% active | AID 463111, 2010;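 active = B-score of the integrated calcium signal more than 4 SD below the library mean, with starting fluorescence not abnormally high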;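 also: negative B-score means reduced calcium response which marks RGS4 activation or potentiation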
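Assay system: HEK293 FlpIn-TREx cells, stable M3R, doxycycline-inducible RGS4 / Probe or stimulus: carbachol, ECmax concentration / Times: overnight RGS4 induction, 30 min dye load 37 °C, 20 min compound RT / Signal: kinetic calcium fluorescence imaging with Fluo4-AM dye, 2 µM / Measure: Agonist-evoked peak-minus-minimum fluorescence over baseline, integrated ratio, B score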
MrgX1 ag – agonists of human MrgX1 receptor, primary screen, HEK293 cells, Fluo-4 calcium flux; Fluo-4 calcium fluorescence, agonist mode; hits give high values; B-score at 10 µM; 310,000 tested, 0.44% active;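 active = calcium response B-score plate-corrected fluorescence ratio at least 3 library SD, with starting fluorescence B-score inside 5 SD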
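Material: MrgX1-expressing HEK293 cells; input: 15,000 cells per well; doses: test compound given as first of three sequential additions; schedule: overnight plating before 1 h dye loading; technique: Fluo-4 NW calcium-flux fluorescence, kinetic read; evaluation: baseline-normalised fluorescence change ratio, B-scored; control set: plate-wise positive and negative controls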
A number is an active result; . = inactive; / = no result shown. A selection: hits, their analogues and other compounds. The true share with any hit is near 3.5%.

SMILES	MrgX1 antag	MrgX1 PAM	RGS4 inh	RGS4 act	MrgX1 ag
NS(=O)(=O)c1ccc(CCn2c(=S)[nH]c3ccc(F)cc3c2=O)cc1	.	.	.	.	.
Cc1ccccc1CN1C(=O)C(C)S/C1=N/N=C/c1ccco1 (configuration not stated)	.	13	.	.	.
Cc1cccc(C)c1N/C=C/c1onc(C)c1[N+](=O)[O-]	.	.	.	.	.
Oc1ccccc1/C=N/n1c(COc2ccccc2)n[nH]c1=S	.	6.61	.	.	.
CCOC(=O)c1cnc2sc3c(n2c1=O)CCCC3	-5.2	.	/	/	.
O=[N+]([O-])c1ccc(Cl)cc1NCc1cccnc1	.	.	.	.	.
O=C(Nc1ccccc1Cl)C1(c2ccccc2)CC1(Cl)Cl (configuration not stated)	.	.	.	-7.03	.
COCCn1c(-c2ccc(-c3ccc([N+](=O)[O-])cc3Br)o2)nc2c1c(=O)[nH]c(=O)n2CC(C)C	-6.2	.	.	.	.
CC(C)CCN1C(Nc2ccccc2)=NC[C@@H]1CC(C)C	.	.	.	.	.
Fc1ccc(-[n+]2nc(Nc3ccccc3)sc2-c2ccc(OCc3ccccc3)cc2)cc1	.	.	.	.	.
Cc1cc(C)cc(NC(=O)C(=O)NCC2CCCN2S(=O)(=O)c2cccs2)c1 (configuration not stated)	.	.	.	.	.
COc1ccc(NS(=O)(=O)c2cccc(C(=O)NNC(=O)c3cncc(Br)c3)c2)cc1	.	.	.	.	.
Cc1csc(N/N=C/c2ccc(O)c([N+](=O)[O-])c2)n1	-6	.	.	.	.
Cn1c(=O)c(C(=O)NNC(=O)c2ccccc2Cl)c(O)c2ccccc21	.	.	.	.	29
Cc1ccc(/C=C2\SC(=S)N(CCCC(=O)Nc3ccccc3C(=O)O)C2=O)cc1	-5.4	.	.	.	.
CCOC1=C/C(=C/c2c(N)n3nc(CC(=O)N4CCCC4)sc3nc2=O)C=CC1=O	.	.	.	.	31
CC(=O)N/C(=C\c1ccc(C)cc1)C(=O)O	.	.	.	.	.
O=C(O)CCCCCN1C(=O)/C(=C/c2ccncc2)SC1=S	.	.	.	.	32.1
COc1ccc(CCNC(=O)Cn2nnc(C(=O)Nc3cccc(C)c3C)c2N)cc1OC	.	.	.	.	.
COc1ccc(-c2nn(CCC#N)cc2C(=O)Nc2cccc(C(=O)O)c2)cc1OC	.	.	.	.	.
O=C(NNC(=S)NC(=O)c1ccccc1[N+](=O)[O-])c1ccccc1[N+](=O)[O-]	.	.	.	.	.
CCn1c(O)c(/C=N/N=C/c2ccccc2)c2ccc(C3=NNC(=O)CC3)cc21	-4.8	.	.	.	.
COc1ccnc(Oc2ccccc2)c1C(=O)N/C=N/OCc1ccccc1F	-5.57	.	.	.	.
O=C(CN1C(=O)/C(=C/c2c(F)cccc2Cl)Oc2ccccc21)NCc1ccco1	-6.6	.	.	.	.
COc1ccccc1CN1CCC(CNS(=O)(=O)c2cc(-c3cc(C)no3)ccc2OC)CC1	.	.	.	-7.6	.
SMILES	MrgX1 antag	MrgX1 PAM	RGS4 inh	RGS4 act	MrgX1 ag
COc1cc(NC(=O)CN(C)C2CCCCC2)c(C)cc1[N+](=O)[O-]	-5.24	.	.	.	.
CCCCc1cc(=O)oc2cc(O)cc(O)c12	.	.	.	.	33
O=C1OC(c2cccs2)=N/C1=C\c1ccc(-c2cccc(Cl)c2)o1	-5.1	.	.	.	.
O=C(COc1ccccc1)Nc1cc(NC(=O)COc2ccccc2)cc(C(=O)O)c1	.	.	.	.	.
OC(CCN1CCCCC1)(c1ccccc1)C1CCCCC1 (configuration not stated)	.	.	.	.	.
O=C(/C=C/c1cccs1)NC(=S)NNC(=O)Cc1cccs1	.	.	.	.	48
CCOc1ccc(C2C=C(c3ccccc3)Nc3ncnn32)cc1 (configuration not stated)	.	11.2	.	.	.
CCCCCCCCCCOC(=O)C[N+](C)(C)C/C=C(/C)Cl	-5.33	.	.	.	.
CC(=O)N1c2ccc(S(=O)(=O)N(C)CC(=O)NC3CCCCC3C)cc2CC1C (configuration not stated)	.	.	.	.	.
CC(C)(C)C(=O)NC(=S)NNC(=O)C(c1ccccc1)c1ccccc1	.	.	.	-7.4	156
COc1ccc(CCNC(=O)Nc2ccccc2[N+](=O)[O-])cc1	.	.	.	.	.
CCOc1ccccc1CN1CCCC(CNC(=O)Cc2ccc(OC)cc2)C1 (configuration not stated)	.	.	.	.	.
CCN(CC)CCNC(=O)CCc1c(C)nc2c(c(C)nn2-c2ccc(C)c(C)c2)c1C	.	.	.	-7	.
CCCN1C(=O)/C(=C/c2c(NCCCOC(C)C)nc3c(C)cccn3c2=O)SC1=S	-10	.	.	.	.
CN(C(=O)COC(=O)C1=COCCO1)c1c(N)n(Cc2ccccc2)c(=O)[nH]c1=O	.	.	.	.	.
CCOC(=O)/C=c1\s/c(=C\c2ccc3cc(OC)ccc3c2)c(=O)n1CC(=O)NCc1ccc2c(c1)OCO2	.	.	.	.	.
COc1cc2c(cc1OC)CN(C(=O)c1sc(-c3cnccn3)nc1C)CC2	.	.	.	.	.
CCCCN(CC)CCCNC(=O)c1cc2c(=O)n(C)c3ccccc3c2n1C	-5.52	.	.	.	.
Cc1cc(C)cc(OCC(=O)Nc2cccc(-c3nnc(-c4ccco4)o3)c2)c1	.	.	.	-7.6	.
O=C(NNC(=S)Nc1ccc(Br)cc1Cl)c1ccncc1	.	.	.	.	.
Cc1ccc(NC(=O)C(C)OC(=O)c2ccc(NC(=O)CC#N)cc2)cc1S(=O)(=O)N1CCOCC1 (configuration not stated)	-4.54	.	.	.	.
CCOC(=O)N1CCN(C(=O)CCCn2c(=S)[nH]c3ccccc3c2=O)CC1	.	.	.	.	.
O=c1nc2n(c3ncccc13)CCCCC2	.	.	.	.	.
Cc1cc(NC(=O)COC(=O)C2CC(=O)N(c3ccccc3Cl)C2)no1 (configuration not stated)	.	.	.	.	.
COc1ccc([C@@H]2CC(=O)c3c(O)cc(O)cc3O2)cc1O	.	.	/	/	.
CCNc1nc(CN2CCCCC2)nc2scc(-c3ccccc3)c12	.	.	.	-7.2	.
